In ChEMBL document CHEMBL1124063, “Arteether, a new antimalarial drug: synthesis and antimalarial properties” (J Med Chem, 1988):
In brackets after ≈: the same amount, converted by molar mass.

Columns and labels:
Plasmodium falciparum [1] = assay: Inhibitory concentration against Plasmodium falciparum W2 Indochina; type: functional, organism-based
Procedure, shortened: (§1)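 Micromanipulation-derived P. falciparum clones were tested by semiautomated microdilution at 0.5% parasitemia and 1.5% hematocrit. Drugs were dissolved in DMSO and diluted in medium with 10% plasma, giving serial dilutions over a 64-fold range. Plates were held at 37 °C under 5% O2/5% CO2/90% N2 for 24 h, then pulsed with tritiated hypoxanthine for 18–20 h. Uptake was counted by scintillation, and IC50 was obtained by nonlinear regression.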

Plasmodium falciparum [2] = assay: Inhibitory concentration against Plasmodium falciparum D6 (Sierra Leone); type: functional, organism-based; procedure, shortened: as §1
Plasmodium falciparum [3] = assay: In vitro inhibitory activity against Plasmodium falciparum (sierra leone clone); type: functional, organism-based
Plasmodium berghei [4] = assay: Blood schizonticidal activity against Plasmodium berghei 1100; type: functional
Procedure, shortened: (§2)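 Mice infected with parasitised donor blood of drug-sensitive or drug-resistant lines were given a single subcutaneous dose daily on 4 consecutive days, starting 3 h post-infection, across a dose range. Compounds were dissolved in water or sonicated into 0.1% Tween 80. Parasitaemia was read from thin blood films 1 day after treatment ended and compared with sham-treated controls. ED50/ED90 came from log dose/probit plots, with a resistance index at the ED90 level.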

Plasmodium berghei [5] = assay: Blood schizonticidal activity against Plasmodium berghei ORA; type: functional; procedure, shortened: as §2
Plasmodium berghei [6] = assay: Blood schizonticidal activity against Plasmodium berghei B; type: functional; procedure, shortened: as §2
Plasmodium berghei [7] = assay: Blood schizonticidal activity against Plasmodium berghei NS; type: functional; procedure, shortened: as §2
Plasmodium berghei [8] = assay: Blood schizonticidal activity against Plasmodium berghei NPN; type: functional; procedure, shortened: as §2
Plasmodium berghei [9] = assay: Blood schizonticidal activity against Plasmodium berghei P; type: functional; procedure, shortened: as §2
Plasmodium berghei [10] = assay: Blood schizonticidal activity against Plasmodium berghei MEN; type: functional; procedure, shortened: as §2
Plasmodium berghei [11] = assay: Blood schizonticidal activity against Plasmodium berghei PYR; type: functional; procedure, shortened: as §2
Plasmodium berghei [12] = assay: Blood schizonticidal activity against Plasmodium berghei N; type: functional; procedure, shortened: as §2
Plasmodium berghei [13] = assay: Blood schizonticidal activity against Plasmodium berghei RC; type: functional; procedure, shortened: as §2
Plasmodium berghei [14] = assay: Blood schizonticidal activity against Plasmodium berghei QS; type: functional; procedure, shortened: as §2
Plasmodium berghei [15] = assay: Blood schizonticidal activity against Plasmodium berghei N/HAL; type: functional; procedure, shortened: as §2
Plasmodium berghei [16] = assay: Blood schizonticidal activity against Plasmodium berghei ART; type: functional; procedure, shortened: as §2
Plasmodium berghei [17] = assay: Blood schizonticidal activity against Plasmodium berghei N/1100; type: functional; procedure, shortened: as §2

| Compound | IC50 (Plasmodium falciparum [1]) [nM] | IC50 (Plasmodium falciparum [2]) [nM] | IC50 (Plasmodium falciparum [3]) [ng/mL] | ED90 (Plasmodium berghei [4]) | ED90 (Plasmodium berghei [5]) | I 90 (Plasmodium berghei [5]) | ED90 (Plasmodium berghei [6]) | I 90 (Plasmodium berghei [6]) | ED90 (Plasmodium berghei [7]) | I 90 (Plasmodium berghei [7]) | ED90 (Plasmodium berghei [8]) | I 90 (Plasmodium berghei [8]) | ED90 (Plasmodium berghei [9]) | I 90 (Plasmodium berghei [9]) | ED90 (Plasmodium berghei [10]) | I 90 (Plasmodium berghei [10]) | ED90 (Plasmodium berghei [11]) | I 90 (Plasmodium berghei [11]) | ED90 (Plasmodium berghei [12]) | I 90 (Plasmodium berghei [12]) | also measured |
| --- | --- | --- | --- | --- | --- | --- | --- | --- | --- | --- | --- | --- | --- | --- | --- | --- | --- | --- | --- | --- | --- |
| OC(c1cc(C(F)(F)F)nc2c(C(F)(F)F)cccc12)C1CCCCN1 (stereo not given) [MEFLOQUINE] | 5.75 | 33.4 | – | – | – | – | – | – | – | – | – | – | – | – | – | – | – | – | – | – | – |
| C[C@H]1[C@H](OC(=O)CCC(=O)O)O[C@@H]2O[C@@]3(C)CC[C@H]4[C@H](C)CC[C@@H]1[C@@]24OO3 [SODIUM ARESUNATE] | 1.66 | 2.18 | – | – | – | – | – | – | – | – | – | – | – | – | – | – | – | – | – | – | – |
| CCO[C@H]1O[C@@H]2OC3(C)CC[C@H]4[C@H](C)CC[C@@H]([C@H]1C)[C@@]24O3 (single isomer, unassigned) | – | 580 | 172 (≈ 0.579 µM) | – | – | – | – | – | – | – | – | – | – | – | – | – | – | – | – | – | – |
| C[C@H]1[C@@H](O)O[C@@H]2OC3(C)CC[C@H]4[C@H](C)CC[C@@H]1[C@@]24O3 (single isomer, unassigned) | – | 506 | 136 (≈ 0.505 µM) | – | – | – | – | – | – | – | – | – | – | – | – | – | – | – | – | – | – |
| CCO[C@@H]1O[C@@H]2OC3(C)CC[C@H]4[C@H](C)CC[C@@H]([C@H]1C)[C@@]24OO3 (single isomer, unassigned) [ALPHA-ARTEETHER] | 3.07 | 4.18 | – | 4.1 | 0.8 | 0.7 | 2.9 | 2.4 | 1.5 | 1.3 | 3.5 | 2.9 | 2.5 | 2.1 | 1.7 | 1.4 | 1.3 | 1.1 | 1.3 | 1 | ED90 (Plasmodium berghei [13]): 16.5; I 90 (Plasmodium berghei [13]): 13.8; ED90 (Plasmodium berghei [14]): 13.8; I 90 (Plasmodium berghei [14]): 10.6; ED90 (Plasmodium berghei [15]): 9.5; I 90 (Plasmodium berghei [15]): 7.3; ED90 (Plasmodium berghei [16]): 29; I 90 (Plasmodium berghei [16]): 22.3; I 90 (Plasmodium berghei [17]): 3.4 |
| C[C@H]1[C@@H](O)O[C@@H]2O[C@@]3(C)CC[C@H]4[C@H](C)CC[C@@H]1[C@@]24OO3 [ARTENIMOL] | 1.79 | 1.83 | 0.52 (≈ 0.00183 µM) | – | – | – | – | – | – | – | – | – | – | – | – | – | – | – | – | – | – |
| CCO[C@H]1O[C@@H]2O[C@@]3(C)CC[C@H]4[C@H](C)CC[C@@H]([C@H]1C)[C@@]24OO3 [ARTEMOTIL] | 2.94 | 4.07 | 1.27 (≈ 0.00407 µM) | 4.2 | 0.8 | 0.7 | 0.9 | 0.8 | 2.2 | 2 | 2.5 | 2.3 | 0.8 | 0.7 | 2.2 | 2 | 0.8 | 0.7 | 0.5 | 1 | ED90 (Plasmodium berghei [13]): 8.2; I 90 (Plasmodium berghei [13]): 7.5; ED90 (Plasmodium berghei [14]): 1.4; I 90 (Plasmodium berghei [14]): 2.8; ED90 (Plasmodium berghei [15]): 2.1; I 90 (Plasmodium berghei [15]): 4.2; ED90 (Plasmodium berghei [16]): 2.3; I 90 (Plasmodium berghei [16]): 4.6; I 90 (Plasmodium berghei [17]): 3.8 |
| C[C@@H]1CC[C@H]2[C@@H](C)C(=O)O[C@@H]3O[C@@]4(C)CC[C@@H]1[C@]32OO4 [ARTEMISININ] | 6.41 | 10.5 | 2.97 (≈ 0.0105 µM) | 17 | 7.5 | 1.8 | 8.2 | 2 | 10 | 2.4 | 90 | 21.4 | 12 | 2.9 | 6.2 | 1.5 | 4.8 | 1.1 | 2.3 | 1 | ED90 (Plasmodium berghei [13]): 630; I 90 (Plasmodium berghei [13]): 150; ED90 (Plasmodium berghei [14]): 24; I 90 (Plasmodium berghei [14]): 10.4; ED90 (Plasmodium berghei [15]): 31; I 90 (Plasmodium berghei [15]): 13.5; ED90 (Plasmodium berghei [16]): 49; I 90 (Plasmodium berghei [16]): 21.3; I 90 (Plasmodium berghei [17]): 4 |
| CO[C@H]1O[C@@H]2O[C@@]3(C)CC[C@H]4[C@H](C)CC[C@@H]([C@H]1C)[C@@]24OO3 [ARTEMETHER] | 3.34 | 4.49 | – | – | – | – | – | – | – | – | – | – | – | – | – | – | – | – | – | – | – |
| C[C@@H]1CC[C@H]2[C@@H](C)C(=O)O[C@@H]3O[C@@]4(C)CC[C@@H]1[C@]32O4 [DEOXYARTEMISININ] | – | 2860 | – | – | – | – | – | – | – | – | – | – | – | – | – | – | – | – | – | – | – |
